The results in this text go back to ChEMBL document CHEMBL1145499, “Asiatic acid and corosolic acid enhance the susceptibility of Pseudomonas aeruginosa biofilms to tobramycin” (2007).

What all share (assay type): functional
For assay [1], the system named is Pseudomonas aeruginosa. The experiment in a line: Antibacterial activity against Pseudomonas aeruginosa PAO1 assessed as log reduction of bacterial count by rotating disk reactor method. The gist of the method: (§1)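 Rotating disk reactor (~200 rpm, 180 ml, 60-min residence, ca. 26°C) with polystyrene coupons and P. aeruginosa PAO1 inoculated per ASTM E-2196-02. Biofilms were grown 24 h in batch, then 24 h under flow. Compound was added to ~100 µg/ml final (ethanol or DMSO vehicle) for 24 h in batch. Coupons then received 100 µg/ml tobramycin or PBS for 2 h at room temperature. LR = negative-control mean log10 CFU/cm2 minus treated mean, three coupons per set.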

For assay [2], the system named is Pseudomonas aeruginosa. The experiment in a line: Antibacterial activity against Pseudomonas aeruginosa PAO1.
The test system of assay [3] is Pseudomonas aeruginosa. The experiment in a line: Antibacterial activity against Pseudomonas aeruginosa PAO1 assessed as log reduction of bacterial count at 10 ug/ml by rotating disk reactor method.
Assay [4] deals with Pseudomonas aeruginosa. The experiment in a line: Antibacterial activity against Pseudomonas aeruginosa PAO1 assessed as log reduction of bacterial count at 100 ug/ml by rotating disk reactor method. The gist of the method:
as §1

Assay [5] has as its system Pseudomonas aeruginosa. The experiment in a line: Antibacterial activity against Pseudomonas aeruginosa PAO1 assessed as log reduction of bacterial count at 50 ug/ml by rotating disk reactor method.
Assay [6] deals with Pseudomonas aeruginosa. The experiment in a line: Antibacterial activity against Pseudomonas aeruginosa PAO1 assessed as log reduction of bacterial count at 50 ug/ml by CDC biofilm reactor method. The gist of the method: (§2)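 CDC-type biofilm reactor with PAO1 on polystyrene coupons, grown 24 h batch then 24 h continuous flow. Medium was fed at 13 ml/min, giving ~27 min residence. Coupon treatments, inoculum, medium and analysis matched the rotating disk runs: sonication, plate counts, log10 CFU/cm2, and log reduction against untreated control.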

Assay [7] concerns Pseudomonas aeruginosa. The experiment in a line: Antibacterial activity against Pseudomonas aeruginosa PAO1 assessed as log reduction of bacterial count at 100 ug/ml by CDC biofilm reactor method. The gist of the method:
as §2

On to `O=C(O)c1cn(C2CC2)c2cc(N3CCNCC3)c(F)cc2c1=O` [CIPROFLOXACIN], for which, in assay [1], the Activity is recorded as -0.29. In assay [2], the MIC – broadly, the smallest concentration in the dilution series that meets the test's criterion for growth inhibition – is at least 1 µg/mL.

For the molecule `NC[C@H]1O[C@H](O[C@H]2[C@H](O)[C@@H](O[C@H]3O[C@H](CO)[C@@H](O)[C@H](N)[C@H]3O)[C@H](N)C[C@@H]2N)[C@H](N)C[C@@H]1O` [TOBRAMYCIN], the Activity in assay [3] was determined as 1.51; in assay [1], 0.4; in assay [4], 1.36; in assay [5], 0.78.

Regarding `C[C@H]1[C@H](C)CC[C@]2(C(=O)O)CC[C@]3(C)C(=CC[C@@H]4[C@@]5(C)C[C@@H](O)[C@H](O)[C@@](C)(CO)[C@@H]5CC[C@]43C)[C@H]12` [ASIATIC ACID], the Activity is on record as 0.8 in assay [6], 0.14 in assay [3], 0.19 in assay [4] and 0.12 in assay [5]. The molecule also showed an MIC in assay [2] of at least 128 µg/mL.

Take `C[C@H]1[C@H](C)CC[C@]2(C(=O)O)CC[C@]3(C)C(=CC[C@@H]4[C@@]5(C)C[C@@H](O)[C@H](O)C(C)(C)[C@@H]5CC[C@]43C)[C@H]12` [COROSOLIC ACID]: the Activity in assay [7] is 0.7; in assay [4] it was 0.02; in assay [5] it was -0.04. The molecule also registered an MIC in assay [2] of over 128 µg/mL.
